Values after ≈ are worked out from the molar mass of the structure shown.
Legend:
[1] = Cytotoxicity against […]-differentiated human THP1 cells assessed as growth inhibition at 100 ug/ml measured after 48 hrs by MTT assay relative to control; assay type: toxicity, cell-based, THP-1; conditions: read-out: GI
Method in brief: (§1)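 MTT assay with 48 h compound exposure. THP-1 macrophages made by 24 h PMA treatment. Each concentration tested in triplicate in one experiment. % cytotoxicity = (control−test)/(control−blank)×100, with control = cells + DMSO and blank = medium without cells. IC50 from % survival versus concentration plots.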

Bacillus subtilis [2] = test: Growth inhibition of Bacillus subtilis NCIM 2079 at 30 ug/ml measured after 12 hrs relative to control; assay type: functional; conditions: NCIM 2079, 12 h, read-out: GI
Method in brief: (§2)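 Bacteria grown in LB at 37 °C and 180 rpm to OD 1. Compounds added to wells, then 0.1% inoculum of 1 OD culture (620 nm). Growth read as OD at 620 nm after 8 h for gram-negative and after 12 h for gram-positive strains.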

[3] = Selectivity index, ratio of GI50 for human PANC1 cells to MIC for Mycobacterium tuberculosis H37Ra ATCC 25177 at dormant stage; assay type: toxicity, cell-based, PANC-1; conditions: read-out: Selectivity Index
Method in brief: (§3)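 SI is the cell-line GI50 divided by the dormant-stage mycobacterial MIC. […] THP-1 macrophages were PMA-differentiated for 24 h.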

[4] = Selectivity index, ratio of GI50 for human A549 cells to MIC for Mycobacterium tuberculosis H37Ra ATCC 25177 at dormant stage; assay type: toxicity, cell-based; conditions: read-out: Selectivity Index; method in brief: as §3
[5] = system: Mycobacterium tuberculosis; test: Growth inhibition of Mycobacterium bovis BCG ATCC 35743 at dormant stage at 25 ug/ml measured after 12 days by nitrate reductase dye based two fold dilution method relative to control; assay type: functional; conditions: BCG str. ATCC 35743, 288 h, read-out: GI
Method in brief: (§4)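 M. bovis BCG was grown in Dubos medium and assayed in Mycobacterium pheli minimal medium (pH 6.6), with compounds from DMSO stocks. Incubation lasted 8 days for active and 12 days for dormant cultures. Viability was read by nitrate reductase at 540 nm against cell-free blanks, with vehicle set as 100% growth. Primary screen was at 30, 10 and 3 µg/ml, in triplicate, mean ± SD. MIC was taken from dose-response curves.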

Staphylococcus aureus = test: Antibacterial activity against of Staphylococcus aureus NCIM 2010 measured after 12 hrs; assay type: functional; conditions: NCIM 2010, 12 h; method in brief: as §2
Candida albicans = test: Antifungal activity against Candida albicans NCIM 3471 by standard agar method; assay type: functional
Method in brief: (§5)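 MICs determined by standard agar method; DMSO as solvent control.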

[6] = system: Mycobacterium tuberculosis; test: Growth inhibition of Mycobacterium tuberculosis H37Ra ATCC 25177 at active stage at 1.56 ug/ml measured after 8 days by XTT dye based two fold dilution method relative to control; assay type: functional; conditions: H37Ra ATCC 25177, 192 h, read-out: GI
Method in brief: (§6)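 MTB H37Ra was grown in Dubos medium, then exposed in Mycobacterium pheli minimal medium (pH 6.6) to compounds dissolved in DMSO. The assay ended on day 8 (active) or day 12 (dormant). Viable cells were measured by XTT reduction menadione assay at 470 nm, blank-corrected, relative to vehicle control. Triplicates were expressed as mean ± SD. MIC came from dose-response curves.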

Pseudomonas fluorescens = test: Growth inhibition of Pseudomonas fluorescens NCIM 2036 at 3 ug/ml measured after 8 hrs relative to control; assay type: functional; conditions: NCIM 2036, 8 h, read-out: GI; method in brief: as §2
[7] = system: Mycobacterium tuberculosis; test: Growth inhibition of Mycobacterium bovis BCG ATCC 35743 at dormant stage at 30 ug/ml measured after 12 days by nitrate reductase dye based two fold dilution method relative to control; assay type: functional; conditions: BCG str. ATCC 35743, 288 h, read-out: GI; method in brief: as §4
[8] = system: Mycobacterium tuberculosis; test: Growth inhibition of Mycobacterium tuberculosis H37Ra ATCC 25177 at dormant stage at 50 ug/ml measured after 12 days by XTT dye based two fold dilution method relative to control; assay type: functional; conditions: H37Ra ATCC 25177, 288 h, read-out: GI; method in brief: as §6
Escherichia coli [9] = test: Antibacterial activity against Escherichia coli NCIM 2688 measured after 8 hrs; assay type: functional; conditions: NCIM 2688, 8 h; method in brief: as §2
[10] = Cytotoxicity against primary HUVEC measured after 48 hrs by MTT assay; assay type: toxicity, cell-based; conditions: human
[11] = Cytotoxicity against human THP1 cells measured after 48 hrs by MTT assay; assay type: toxicity, cell-based, THP-1; method in brief: as §1
[12] = Selectivity index, ratio of GI50 for HUVEC to MIC for Mycobacterium tuberculosis H37Ra ATCC 25177 at dormant stage
[13] = system: Mycobacterium tuberculosis; test: Growth inhibition of Mycobacterium tuberculosis H37Ra ATCC 25177 at active stage at 100 ug/ml measured after 8 days by XTT dye based two fold dilution method relative to control; assay type: functional; conditions: H37Ra ATCC 25177, 192 h, read-out: GI; method in brief: as §6
Escherichia coli [14] = test: Growth inhibition of Escherichia coli NCIM 2688 at 3 ug/ml measured after 8 hrs relative to control; assay type: functional; conditions: NCIM 2688, 8 h, read-out: GI; method in brief: as §2
[15] = Antifungal activity against Fusarium oxysporum NCIM 1332 by standard agar method; assay type: functional; method in brief: as §5
[16] = system: Mycobacterium tuberculosis; test: Growth inhibition of Mycobacterium tuberculosis H37Ra ATCC 25177 at active stage at 6.25 ug/ml measured after 8 days by XTT dye based two fold dilution method relative to control; assay type: functional; conditions: H37Ra ATCC 25177, 192 h, read-out: GI; method in brief: as §6
[17] = Selectivity index, ratio of GI50 for […]-differentiated human THP1 cells to MIC for Mycobacterium tuberculosis H37Ra ATCC 25177 at dormant stage; assay type: toxicity, cell-based, THP-1; conditions: read-out: Selectivity Index; method in brief: as §3
Bacillus subtilis [18] = test: Antibacterial activity against Bacillus subtilis NCIM 2079 measured after 12 hrs; assay type: functional; conditions: NCIM 2079, 12 h; method in brief: as §2
[19] = system: Mycobacterium tuberculosis; test: Growth inhibition of Mycobacterium bovis BCG ATCC 35743 at dormant stage at 50 ug/ml measured after 12 days by nitrate reductase dye based two fold dilution method relative to control; assay type: functional; conditions: BCG str. ATCC 35743, 288 h, read-out: GI; method in brief: as §4
[20] = Cytotoxicity against human PANC1 cells measured after 48 hrs by MTT assay; assay type: toxicity, cell-based, PANC-1
[21] = system: Mycobacterium tuberculosis; test: Growth inhibition of Mycobacterium bovis BCG ATCC 35743 at dormant stage at 6.25 ug/ml measured after 12 days by nitrate reductase dye based two fold dilution method relative to control; assay type: functional; conditions: BCG str. ATCC 35743, 288 h, read-out: GI; method in brief: as §4
[22] = system: Mycobacterium tuberculosis; test: Growth inhibition of Mycobacterium bovis BCG ATCC 35743 at dormant stage at 100 ug/ml measured after 12 days by nitrate reductase dye based two fold dilution method relative to control; assay type: functional; conditions: BCG str. ATCC 35743, 288 h, read-out: GI; method in brief: as §4
[23] = Cytotoxicity against human PANC1 cells assessed as growth inhibition at 100 ug/ml measured after 48 hrs by MTT assay relative to control; assay type: toxicity, cell-based, PANC-1; conditions: read-out: GI
[24] = system: Mycobacterium tuberculosis; test: Growth inhibition of Mycobacterium tuberculosis H37Ra ATCC 25177 at dormant stage at 100 ug/ml measured after 12 days by XTT dye based two fold dilution method relative to control; assay type: functional; conditions: H37Ra ATCC 25177, 288 h, read-out: GI; method in brief: as §6
[25] = Cytotoxicity against human THP1 cells assessed as growth inhibition at 100 ug/ml measured after 48 hrs by MTT assay relative to control; assay type: toxicity, cell-based, THP-1; conditions: read-out: GI; method in brief: as §1
[26] = system: Mycobacterium tuberculosis; test: Growth inhibition of Mycobacterium tuberculosis H37Ra ATCC 25177 at dormant stage measured after 12 days by XTT dye based two fold dilution method; assay type: functional; conditions: H37Ra ATCC 25177, 288 h; method in brief: as §6
Bacillus subtilis [27] = test: Growth inhibition of Bacillus subtilis NCIM 2079 at 3 ug/ml measured after 12 hrs relative to control; assay type: functional; conditions: NCIM 2079, 12 h, read-out: GI; method in brief: as §2
[28] = system: Mycobacterium tuberculosis; test: Growth inhibition of Mycobacterium tuberculosis H37Ra ATCC 25177 at active stage measured after 8 days by XTT dye based two fold dilution method; assay type: functional; conditions: H37Ra ATCC 25177, 192 h; method in brief: as §6

CCOc1ccc2nc(Cl)c(/C=C3\SC(=S)NC3=O)cc2c1
inhibition at 48 h, 100 ug/ml [1]: 35.1%
inhibition of growth at 30 µg/mL (Bacillus subtilis [2]): 98.5%
selectivity ratio [3]: 28.6
selectivity ratio [4]: 28.6
inhibition of growth at 25 µg/mL [5]: 100%
MIC (Staphylococcus aureus): > 30 µg/mL
MIC (Candida albicans): 125 µg/mL (≈ 356 µM)
inhibition of growth at 1.56 µg/mL [6]: 28.7%
inhibition of growth at 3 µg/mL (Pseudomonas fluorescens): 50.2%
inhibition of growth at 30 µg/mL [7]: 94.5%
inhibition of growth at 50 µg/mL [8]: 93%
MIC (Escherichia coli [9]): > 30 µg/mL
GI50 at 48 h [10]: > 100 µg/mL
GI50 at 48 h [11]: > 100 µg/mL
Selectivity Index [12]: 28.6
inhibition of growth at 100 µg/mL [13]: 111%
inhibition of growth at 3 µg/mL (Escherichia coli [14]): 64.7%
MIC [15]: 150 µg/mL (≈ 428 µM)
inhibition of growth at 6.25 µg/mL [16]: 104%
selectivity ratio [17]: 28.6
MIC (Bacillus subtilis [18]): 28.4 µg/mL (≈ 80.9 µM)
inhibition of growth at 50 µg/mL [19]: 99.6%
GI50 at 48 h [20]: > 100 µg/mL
inhibition of growth at 6.25 µg/mL [21]: 101%
inhibition of growth at 100 µg/mL [22]: 99.5%
inhibition at 48 h, 100 ug/ml [23]: 30.1%
inhibition of growth at 100 µg/mL [24]: 105%
inhibition at 48 h, 100 ug/ml [25]: 28.6%
IC50 [26]: 2.3 µg/mL (≈ 6.56 µM)
IC90 [26]: 3.5 µg/mL (≈ 9.98 µM)
inhibition of growth at 3 µg/mL (Bacillus subtilis [27]): -34%
IC50 [28]: 1.9 µg/mL (≈ 5.42 µM)
IC90 [28]: 2.8 µg/mL (≈ 7.98 µM)
